Test results: paper PMC3119342 (Chemistry & biology, 2011)
Entries after “also recorded” stand apart in the source; their conditions may differ.

Assays:
MAGE lipids = experiment: Lipid measurements; type: cell-based, human; conditions: for MAGE lipids: prostate cancer cells (Figure S4); for MAGE lipid levels: 1 μM, 48 hr
PC3 cells [1] = experiment: Serum-free cell survival assay; type: cell-based, human; conditions: prostate cancer (PC3) cells; JW480 1 μM, 48 h in situ
PC3 cells [2] = experiment: Invasion assay; type: cell-based, human; conditions: prostate cancer (PC3) cells; JW480 1 μM, 48 h in situ
FAAH = biological target: T1, FAAH (Mus musculus, UniProt O08914); experiment: Competitive ABPP of FAAH in mouse brain proteome; type: biochemical; conditions: gel-based competitive ABPP of a mouse brain proteome
T1 sequence (O08914 1-579): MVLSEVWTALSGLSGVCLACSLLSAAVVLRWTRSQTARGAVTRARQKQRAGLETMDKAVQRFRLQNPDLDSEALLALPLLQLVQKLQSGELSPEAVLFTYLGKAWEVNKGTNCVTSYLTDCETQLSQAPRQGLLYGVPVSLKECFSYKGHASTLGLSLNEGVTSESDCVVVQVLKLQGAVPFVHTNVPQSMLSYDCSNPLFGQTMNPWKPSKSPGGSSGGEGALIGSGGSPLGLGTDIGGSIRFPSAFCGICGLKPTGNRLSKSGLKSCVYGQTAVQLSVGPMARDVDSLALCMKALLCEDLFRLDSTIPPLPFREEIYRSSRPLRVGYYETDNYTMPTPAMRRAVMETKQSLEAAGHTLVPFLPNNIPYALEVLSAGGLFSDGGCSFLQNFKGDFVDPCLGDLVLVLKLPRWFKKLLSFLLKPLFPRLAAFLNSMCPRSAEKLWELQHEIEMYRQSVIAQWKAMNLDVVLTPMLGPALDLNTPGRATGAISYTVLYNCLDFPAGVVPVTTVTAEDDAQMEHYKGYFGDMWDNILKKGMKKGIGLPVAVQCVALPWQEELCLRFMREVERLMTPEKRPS

mouse brain KIAA1363 = biological target: T2, mouse brain KIAA1363 (Mus musculus, UniProt Q8BLF1); experiment: Gel-based competitive ABPP; type: biochemical; conditions: read-out: IC50 for KIAA1363, mouse brain proteome
T2 sequence (Q8BLF1 1-408): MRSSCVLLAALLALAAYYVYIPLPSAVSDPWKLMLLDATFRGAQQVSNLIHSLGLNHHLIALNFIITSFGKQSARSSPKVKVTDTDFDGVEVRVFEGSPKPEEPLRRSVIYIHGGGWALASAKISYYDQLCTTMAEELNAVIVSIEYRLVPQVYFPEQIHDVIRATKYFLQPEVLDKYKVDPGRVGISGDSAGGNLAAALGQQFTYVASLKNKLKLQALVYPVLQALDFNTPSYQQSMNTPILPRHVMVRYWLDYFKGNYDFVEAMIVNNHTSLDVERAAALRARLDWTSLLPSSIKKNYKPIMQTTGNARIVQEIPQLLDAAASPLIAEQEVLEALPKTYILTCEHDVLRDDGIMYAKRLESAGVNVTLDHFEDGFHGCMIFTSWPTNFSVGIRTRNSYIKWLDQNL

AChE = AChE (Mus musculus, UniProt P21836); conditions: mouse brain proteome; for IC50: read-out: IC50 for AChE, substrate acetylthiocholine
Sequence of AChE (P21836 32-614): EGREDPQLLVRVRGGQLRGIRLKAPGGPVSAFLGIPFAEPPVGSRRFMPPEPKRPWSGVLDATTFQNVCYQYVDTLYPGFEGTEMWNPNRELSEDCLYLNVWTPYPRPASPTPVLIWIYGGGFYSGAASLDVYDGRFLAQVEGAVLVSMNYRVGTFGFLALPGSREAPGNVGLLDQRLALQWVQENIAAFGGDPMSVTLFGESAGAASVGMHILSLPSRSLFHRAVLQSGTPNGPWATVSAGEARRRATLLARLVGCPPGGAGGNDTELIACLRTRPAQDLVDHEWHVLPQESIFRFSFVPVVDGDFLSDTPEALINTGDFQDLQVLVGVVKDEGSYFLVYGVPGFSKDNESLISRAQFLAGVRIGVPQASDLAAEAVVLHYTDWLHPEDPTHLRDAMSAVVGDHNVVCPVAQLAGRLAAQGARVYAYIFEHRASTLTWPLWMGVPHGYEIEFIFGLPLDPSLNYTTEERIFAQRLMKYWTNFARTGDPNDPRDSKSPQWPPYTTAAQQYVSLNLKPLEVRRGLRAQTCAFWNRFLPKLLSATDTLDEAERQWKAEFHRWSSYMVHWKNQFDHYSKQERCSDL

HSL = biological target: T3, HSL (Mus musculus, UniProt P54310); experiment: Competitive ABPP in rosiglitazone-differentiated 3T3-10T1/2 adipocyte proteome; type: biochemical
T3 sequence (P54310 1-759): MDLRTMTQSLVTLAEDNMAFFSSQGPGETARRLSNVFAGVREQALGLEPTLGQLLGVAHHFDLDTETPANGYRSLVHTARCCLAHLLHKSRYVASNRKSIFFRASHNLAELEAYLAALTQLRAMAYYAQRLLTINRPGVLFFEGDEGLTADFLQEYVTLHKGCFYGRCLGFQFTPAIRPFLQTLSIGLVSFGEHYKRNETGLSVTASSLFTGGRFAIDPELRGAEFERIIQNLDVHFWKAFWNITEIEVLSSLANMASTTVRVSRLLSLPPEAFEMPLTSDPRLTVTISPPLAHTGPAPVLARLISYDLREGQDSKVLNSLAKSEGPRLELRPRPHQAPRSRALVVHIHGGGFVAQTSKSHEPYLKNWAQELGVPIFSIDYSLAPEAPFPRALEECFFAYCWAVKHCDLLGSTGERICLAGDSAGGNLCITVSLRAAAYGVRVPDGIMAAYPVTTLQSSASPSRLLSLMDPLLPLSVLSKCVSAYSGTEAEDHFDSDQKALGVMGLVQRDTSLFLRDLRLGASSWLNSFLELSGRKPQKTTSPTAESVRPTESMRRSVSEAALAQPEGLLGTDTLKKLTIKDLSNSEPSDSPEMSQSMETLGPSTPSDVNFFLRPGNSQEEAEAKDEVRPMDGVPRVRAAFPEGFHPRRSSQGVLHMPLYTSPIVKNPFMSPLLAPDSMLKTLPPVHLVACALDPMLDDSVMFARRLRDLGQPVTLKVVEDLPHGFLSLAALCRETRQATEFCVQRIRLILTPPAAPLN

PC3 cells [3] = experiment: Cell migration assay; type: cell-based, human; conditions: prostate cancer (PC3) cells; JW480 1 μM, 48 h in situ
KIAA1363 [4] = biological target: T4, KIAA1363 (Homo sapiens, UniProt Q6PIU2); experiment: Gel-based competitive ABPP in living PC3 cells; type: cell-based; conditions: for IC50: read-out: IC50 for KIAA1363
T4 sequence (Q6PIU2 1-408): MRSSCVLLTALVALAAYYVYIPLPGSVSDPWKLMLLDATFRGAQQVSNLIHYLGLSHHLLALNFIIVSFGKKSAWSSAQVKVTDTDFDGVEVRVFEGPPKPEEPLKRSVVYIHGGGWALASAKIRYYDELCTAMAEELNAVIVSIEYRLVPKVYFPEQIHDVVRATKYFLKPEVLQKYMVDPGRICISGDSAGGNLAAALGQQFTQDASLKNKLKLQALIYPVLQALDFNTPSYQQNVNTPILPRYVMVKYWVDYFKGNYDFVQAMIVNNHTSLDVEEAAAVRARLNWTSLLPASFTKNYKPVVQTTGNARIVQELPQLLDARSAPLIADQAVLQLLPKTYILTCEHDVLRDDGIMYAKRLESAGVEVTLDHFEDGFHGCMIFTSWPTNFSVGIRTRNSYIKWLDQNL

LNCaP cells = experiment: Cell survival assay in LNCaP cells; type: cell-based, human; conditions: which express low levels of KIAA1363
brain KIAA1363 = biological target: T5, brain KIAA1363 (Mus musculus, UniProt Q8BLF1); experiment: Competitive ABPP of brain proteomes from inhibitor-treated mice; type: in vivo; conditions: for inhibition of brain KIAA1363: 4 hr
T5 sequence (Q8BLF1 1-408): T2 sequence (Q8BLF1 1-408)

[5] = biological target: serine hydrolase activities detected in the brain proteome (Mus musculus, UniProt P21836); conditions: brain proteome of treated mice (Figure 4C)
Sequence of serine hydrolase activities detected in the brain proteome (P21836 32-614): as the sequence (P21836 32-614) above

PC3 tumor xenograft = PC3 tumor xenograft growth in SCID mice; type: in vivo, mouse; conditions: 80 mg/kg, oral gavage, one dose per day, versus vehicle
Outline: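 PC3 cells were washed, trypsinised, resuspended serum-free at 2.0 × 10^4 cells/μL, and 100 μL was injected into the flank of C.B17 SCID mice. Dosing was once daily by oral gavage in PEG300 (4 μL/g) or vehicle, starting immediately after injection. Tumours were measured with calipers every 3 days and excised 4 hr after the final dose on day 33 for ABPP.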

[6] = system: other mouse brain serine hydrolases; experiment: Gel-based competitive ABPP, other serine hydrolases of mouse brain proteome; type: biochemical
[7] = biological target: T6, KIAA1363 (2-acetyl MAGE hydrolase activity) (Homo sapiens, UniProt Q6PIU2); experiment: 2-Acetyl MAGE hydrolytic activity assay in prostate cancer cells; type: cell-based; conditions: 1 μM, 48 h
T6 sequence (Q6PIU2 1-408): T4 sequence (Q6PIU2 1-408)

[8] = system: serine hydrolase activities detected in PC3 cells; experiment: Competitive ABPP-MudPIT of PC3 cells treated in situ; type: cell-based, human; conditions: 1 μM in situ, ~30 serine hydrolase activities
KIAA1363 [9] = biological target: T4, KIAA1363; experiment: Gel-based competitive ABPP in PC3 cell proteomes; type: biochemical; conditions: read-out: IC50 for human KIAA1363, in vitro treatment

Row | SMILES | MAGE lipids (MAGE lipids) | survival in serum-free media (PC3 cells [1]) | invasion (PC3 cells [2]) | selectivity for KIAA1363 compared to FAAH (FAAH) | IC50 (mouse brain KIAA1363) [nM] | cross-reactivity with AChE (AChE) | IC50 (AChE) [nM] | cross-reactivity with HSL (HSL) | migration (PC3 cells [3]) | other results
1 | CCCCOC[C@H]1CCCC[C@H]1COCCNC(=O)Oc1ccccc1F [AS115, reference compound] | reductions | also observed | also observed |  |  |  |  |  |  | 
2 | COc1ccc(CNC(=O)Oc2cccc3c2OC(C)(C)C3)cc1 [JW148] | reductions | also observed | also observed | good selectivity | ~200 | cross-reactivity | 1000 | cross-reactivity | also observed | 
3 | CC(C)c1ccccc1OC(=O)NCCc1ccc2ccccc2c1 [JW480] |  | reductions; also recorded: reduced | reductions; also recorded: reduced |  |  | negligible cross-reactivity | > 100000 | negligible cross-reactivity | reductions; also recorded: reduced | time in situ inhibition of KIAA1363 was maintained (KIAA1363 [4]; 1 μM, in situ): at least 48 hr; IC50 (KIAA1363 [4]; PC3 cells, in situ): 6 nM; IC50 (KIAA1363 [4]; living PC3 cells, in situ treatment, presence or absence of 10% fetal calf serum): 6 to 12 nM; survival in LNCaP cells (LNCaP cells): did not affect; MAGE lipid levels (MAGE lipids; DU145 cells): significant reductions; also recorded: significantly reduces; MAGE lipid levels (MAGE lipids; PC3 cells): significant reductions; also recorded: significantly reduces; time of full inhibition of KIAA1363 in mice (brain KIAA1363; following a single administration, orally active): at least 24 hrs; inhibition of brain KIAA1363 (brain KIAA1363; mice, 5 mg/kg i.p.): complete inhibition; inhibition of brain KIAA1363 (brain KIAA1363; mice, 20 mg/kg oral): complete inhibition; time inhibition of KIAA1363 was maintained in vivo (brain KIAA1363; mice, single administration, 20 mg/kg, oral): up to 24 hr; cross-reactivity with AChE by competitive ABPP-MudPIT [5]: negligible cross-reactivity; PC3 tumor growth (PC3 tumor xenograft): significantly impaired; also recorded: significantly reduces; cross-reactivity with other mouse brain serine hydrolases [6]: negligible cross-reactivity; 2-acetyl MAGE hydrolase activity ([7]; DU145 cells): completely blocked; also recorded: ablates; 2-acetyl MAGE hydrolase activity ([7]; PC3 cells): completely blocked; also recorded: ablates; off-target activity across serine hydrolases by ABPP-MudPIT [8]: no off-target activity; also recorded: only KIAA1363 was inhibited; IC50 (KIAA1363 [9]): 12 nM
4 | CC1(C)Cc2cccc(OC(=O)NCc3ccc(F)cc3)c2O1 [WWL38] |  |  |  | good selectivity | ~200 | cross-reactivity |  | cross-reactivity |  | 
